# Assay results: PubChem BioAssay AID652255 (Vanderbilt Specialized Chemistry Center, 2013)
# Activity calls are given as the source filed them. How the calls were made is not given here.
# Target: Proteinase-activated receptor 1 (Homo sapiens) (UniProt P25116)
# Experiment: inhibition of PAR1-AP platelet activation – cell-based, CRC, P-selectin flow cytometry, selectivity assay for PAR4 antagonist project, dose response (AID 652255)
# Details: Washed human platelets
# Method in brief: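 Assay system: Antibody-labelled washed platelets. Reagent: PAR1 activating peptide (PAR1-AP) as agonist. Dosing: antagonist exposure with 0.5% DMSO final. Schedule: 5 min label, 5 min compound, 10 min agonist. Signal: flow cytometry fluorescence intensity, 100,000 platelet-gated events, paraformaldehyde-fixed. Control set: vehicle (DMSO) control.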
# Chain of Proteinase-activated receptor 1 (Homo sapiens) (P25116 whole entry, looked up): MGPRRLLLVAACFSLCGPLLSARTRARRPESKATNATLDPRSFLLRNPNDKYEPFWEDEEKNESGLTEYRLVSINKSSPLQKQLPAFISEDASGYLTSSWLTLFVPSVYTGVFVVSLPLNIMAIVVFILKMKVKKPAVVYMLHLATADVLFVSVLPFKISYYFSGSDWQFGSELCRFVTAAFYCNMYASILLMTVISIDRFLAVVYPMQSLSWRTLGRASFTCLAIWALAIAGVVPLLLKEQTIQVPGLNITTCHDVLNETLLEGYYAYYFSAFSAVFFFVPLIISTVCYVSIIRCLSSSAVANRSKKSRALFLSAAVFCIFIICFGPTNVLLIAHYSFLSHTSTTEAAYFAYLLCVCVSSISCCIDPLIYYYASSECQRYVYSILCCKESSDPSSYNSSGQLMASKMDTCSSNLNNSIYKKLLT
IC50,max inhibition (stronger effect = higher value),Structure (SMILES)
inactive,–,CCCOCc1c(-c2ccccc2)c2cc([N+](=O)[O-])ccc2n1C
–,57.1%,COc1ccc(COc2ccc(C(=O)NCCC(C)(C)C)cc2)cc1
